# In ChEMBL document CHEMBL5329172, “Chloroacetamide fragment library screening identifies new scaffolds for covalent inhibition of the TEAD·YAP1 interaction” (RSC Med Chem, 2023):
# The source made the active and inactive calls. The calls are words filed in the database; no cut-off is given here.
# Columns and labels:
# [1] = molecular target: T1, Transcriptional coactivator YAP1/Transcriptional enhancer factor TEF-1 (Homo sapiens) (UniProt P46937+P28347); assay: (§1) Inhibition of TEAD1 (209 to 426 residues) (unknown origin) expressed in Escherichia coli BL21 (DE3) cells/FAM-labelled YAP1 (60 to 99 residues)(unknown origin) protein-protein interaction preincubated for 24 hrs at 4 degree C with compound followed by fluorescent labelled YAP1 addition by fluorescence polarization assay
# T1 sequence (P28347 whole entry, looked up, the tested form may be a part): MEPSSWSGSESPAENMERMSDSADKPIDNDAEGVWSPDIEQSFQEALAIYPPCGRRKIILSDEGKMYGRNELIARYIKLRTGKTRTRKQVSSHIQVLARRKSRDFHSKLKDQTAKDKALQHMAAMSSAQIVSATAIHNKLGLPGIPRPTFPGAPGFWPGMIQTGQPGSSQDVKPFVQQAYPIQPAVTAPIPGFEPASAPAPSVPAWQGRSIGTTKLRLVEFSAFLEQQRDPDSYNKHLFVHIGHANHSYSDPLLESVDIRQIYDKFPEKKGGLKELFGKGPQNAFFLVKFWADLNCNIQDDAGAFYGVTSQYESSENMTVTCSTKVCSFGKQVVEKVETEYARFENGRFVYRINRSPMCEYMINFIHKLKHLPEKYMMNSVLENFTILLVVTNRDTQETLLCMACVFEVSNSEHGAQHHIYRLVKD
# T1 sequence (P46937 whole entry, looked up, the tested form may be a part): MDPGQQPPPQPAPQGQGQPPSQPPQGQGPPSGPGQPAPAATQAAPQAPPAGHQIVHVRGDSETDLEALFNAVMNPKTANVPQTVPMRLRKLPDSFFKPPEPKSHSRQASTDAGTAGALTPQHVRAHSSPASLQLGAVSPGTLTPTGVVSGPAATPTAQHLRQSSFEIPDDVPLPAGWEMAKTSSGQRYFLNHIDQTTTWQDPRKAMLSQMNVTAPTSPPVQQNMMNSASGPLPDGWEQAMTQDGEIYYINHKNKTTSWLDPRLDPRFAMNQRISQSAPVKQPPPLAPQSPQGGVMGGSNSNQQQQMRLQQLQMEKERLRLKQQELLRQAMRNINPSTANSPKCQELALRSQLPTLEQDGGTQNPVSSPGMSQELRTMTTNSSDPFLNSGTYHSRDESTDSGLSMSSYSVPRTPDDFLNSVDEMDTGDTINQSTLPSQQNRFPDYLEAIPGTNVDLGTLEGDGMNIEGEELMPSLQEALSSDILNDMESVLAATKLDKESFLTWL
# In short: (§2)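 FP: 64 nM TEAD4, TEAD4C367S, TEAD2 or TEAD3, or 250 nM TEAD1, was preincubated with compound for 24 h at 4 °C in PBS with 0.01% Triton X-100. FAM-YAP1 60–99 peptide (disulfide-crosslinked) was then added at 16 nM final. Polarization was read at ex 485/em 535 nm. Percent inhibition was taken relative to no-compound and no-protein controls. The single-point primary screen used 50 μM.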
# S2 = assay: Inhibition of uPAR (unknown origin) expressed in S2 cells/FAM-labelled alpha-helical peptide AE-147 (unknown origin) protein-protein interaction preincubated for 24 hrs at 4 degree C with uPAR followed by fluorescent labelled AE-147 addition by fluorescence polarization assay; settings: Homo sapiens
# In short: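 Counter-screen FP: 250 nM uPAR lacking the GPI anchor (from S2 cells) was preincubated with compound for 24 h at 4 °C in PBS with 0.01% Triton X-100. AE-147-FAM peptide was then added at 100 nM final and polarization read at ex 485/em 535 nm.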
# [2] = molecular target: T2, TEAD3-YAP1 (Homo sapiens) (UniProt P46937+Q99594); assay: as §1, with “TEAD3 (210” for “TEAD1 (209”, “427” for “426”; in short: as §2
# T2 sequence (P46937 whole entry, looked up, the tested form may be a part): as above
# T2 sequence (Q99594 whole entry, looked up, the tested form may be a part): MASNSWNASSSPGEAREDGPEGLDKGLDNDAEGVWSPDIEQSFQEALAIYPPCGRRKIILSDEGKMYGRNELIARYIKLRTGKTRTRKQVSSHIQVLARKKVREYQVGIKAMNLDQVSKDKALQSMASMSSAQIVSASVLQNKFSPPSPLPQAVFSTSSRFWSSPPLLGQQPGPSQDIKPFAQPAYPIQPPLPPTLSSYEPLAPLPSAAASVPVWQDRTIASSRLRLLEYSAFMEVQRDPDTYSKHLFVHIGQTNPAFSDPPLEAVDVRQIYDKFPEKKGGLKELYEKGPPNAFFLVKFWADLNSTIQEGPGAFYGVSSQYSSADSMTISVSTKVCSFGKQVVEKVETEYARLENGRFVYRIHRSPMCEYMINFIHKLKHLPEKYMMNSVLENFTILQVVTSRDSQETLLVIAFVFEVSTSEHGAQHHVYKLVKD
# YAP1-TEAD4 [3] = molecular target: T3, YAP1-TEAD4 (Homo sapiens, UniProt Q15561); assay: (§3) Covalent inhibition of GST-tagged TEAD4 (217 to 434 residues) (unknown origin) expressed in Escherichia coli BL21 (DE3) cells/FAM-labelled YAP1 (60 to 99 residues)(unknown origin) protein-protein interaction assessed as protein-compound adduct formation by measuring inhibition constant at 100 uM incubated for 0.5 to 6 hrs at 4 degree C followed by mass spectrometry analysis
# T3 sequence (P46937 whole entry, the tested form may be a part): as the sequence (P46937 whole entry, looked up, the tested form may be a part) above
# T3 sequence (Q15561 whole entry, the tested form may be a part): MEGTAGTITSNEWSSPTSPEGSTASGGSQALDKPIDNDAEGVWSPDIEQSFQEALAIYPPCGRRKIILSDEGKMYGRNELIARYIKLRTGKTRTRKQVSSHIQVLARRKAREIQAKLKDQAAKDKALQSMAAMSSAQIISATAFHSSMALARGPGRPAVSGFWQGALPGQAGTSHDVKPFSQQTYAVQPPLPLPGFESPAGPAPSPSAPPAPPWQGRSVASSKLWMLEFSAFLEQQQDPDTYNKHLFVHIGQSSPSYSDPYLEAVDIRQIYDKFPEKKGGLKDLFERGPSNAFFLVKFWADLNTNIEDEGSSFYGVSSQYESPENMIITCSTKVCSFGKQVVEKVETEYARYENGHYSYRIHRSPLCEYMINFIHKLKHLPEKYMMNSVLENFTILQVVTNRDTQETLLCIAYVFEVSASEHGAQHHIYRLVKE
# In short: (§4)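 Kinetics by MS: 2.5 μM TEAD4 was incubated at 4 °C with 3.1–100 μM compound. Aliquots were quenched with 0.1 M formic acid at set times from 0.5 h upward and analysed by whole-protein MS. Adduct relative to unreacted protein was fit to 100×(1−e^(−kobs·t)) to give kobs. kobs versus concentration was fit hyperbolically for kinact and KI, or linearly for kinact/KI where no plateau was reached.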
# YAP1-TEAD4 [4] = molecular target: T3, YAP1-TEAD4; assay: as §1, with “GST-tagged TEAD4 (217” for “TEAD1 (209”, “434” for “426”, “48” for “24”, “TEAD4” for “compound”
# In short: (§5)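 Time-course FP: 64 nM TEAD4 was preincubated with varying compound concentrations for 0.5, 6, 24 or 48 h at 4 °C in PBS with 0.01% Triton X-100. 16 nM FAM-YAP1 60–99 peptide was then added and polarization read at 485/535 nm, n = 2. Inhibition was taken relative to no-compound and no-protein controls.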
# Homo sapiens [5] = species: Homo sapiens; assay: Covalent inhibition of GST-tagged TEAD4 C367S mutant (unknown origin) expressed in Escherichia coli BL21 (DE3)/FAM-labelled YAP1 (60 to 99 residues)(unknown origin) protein-protein interaction assessed as protein-compound adduct formation at 100 uM incubated for 24 hrs at 4 degree C followed by mass spectrometry analysis
# In short: (§6)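 Intact-protein MS: 2.5 μM protein (TEAD4 217–434 with GST cleaved, TEAD4C367S, TEAD1 209–426, TEAD2 217–447 or TEAD3 210–427) incubated with 100 μM compound in PBS for 24 h at 4 °C. Samples were centrifuged to remove precipitate, desalted on a C3 reverse-phase column with a water/acetonitrile 0.1% formic acid gradient, and masses were read by Q-TOF. Adduct peaks were reported as percent.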
# YAP1-TEAD4 [6] = molecular target: T3, YAP1-TEAD4; assay: as §1, with “GST-tagged TEAD4 (217” for “TEAD1 (209”, “434” for “426”, “0.5” for “24”, “TEAD4” for “compound”; in short: as §5
# [7] = molecular target: T4, YAP1-TEAD4 (Homo sapiens) (UniProt P46937+Q15561); assay: (§7) Covalent inhibition of GST-tagged TEAD4 (217 to 434 residues) (unknown origin) expressed in Escherichia coli BL21 (DE3) cells/FAM-labelled YAP1 (60 to 99 residues)(unknown origin) protein-protein interaction assessed as second protein-compound adduct formation at 100 uM incubated for 24 hrs at 4 degree C followed by mass spectrometry analysis; in short: as §6
# [8] = molecular target: T5, TEAD2-YAP1 (Homo sapiens) (UniProt P46937+Q15562); assay: as §1, with “TEAD2 (217” for “TEAD1 (209”, “447” for “426”; in short: as §2
# T5 sequence (P46937 whole entry, looked up): as the sequence (P46937 whole entry, looked up, the tested form may be a part) above
# T5 sequence (Q15562 whole entry, looked up): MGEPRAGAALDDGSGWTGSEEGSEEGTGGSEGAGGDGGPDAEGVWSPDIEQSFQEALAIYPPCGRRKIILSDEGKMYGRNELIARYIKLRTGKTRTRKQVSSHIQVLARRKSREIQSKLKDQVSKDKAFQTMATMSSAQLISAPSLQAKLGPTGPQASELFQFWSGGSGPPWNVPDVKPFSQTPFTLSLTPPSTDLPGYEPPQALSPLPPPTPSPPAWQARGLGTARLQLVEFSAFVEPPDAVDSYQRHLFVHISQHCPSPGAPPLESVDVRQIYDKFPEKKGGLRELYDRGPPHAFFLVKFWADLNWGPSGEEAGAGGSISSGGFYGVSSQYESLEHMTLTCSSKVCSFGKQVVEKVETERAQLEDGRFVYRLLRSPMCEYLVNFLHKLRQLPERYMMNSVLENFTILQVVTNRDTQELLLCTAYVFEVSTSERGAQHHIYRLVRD
# [9] = molecular target: T4, YAP1-TEAD4 (Homo sapiens); assay: as §1, with “GST-tagged TEAD4 (217” for “TEAD1 (209”, “434” for “426”, “interaction assessed as maximum inhibition at 50 uM” for “interaction”, “TEAD4” for “compound”; in short: as §2
# [10] = molecular target: T4, YAP1-TEAD4 (Homo sapiens); assay: as §3, with “second order rate constant, kinact/ki ratio” for “measuring inhibition constant”; settings: time 0.5-6 hrs; in short: as §4
# [11] = molecular target: T4, YAP1-TEAD4 (Homo sapiens); assay: as §7, with “additional” for “second”; in short: as §6
# YAP1-TEAD4 [12] = molecular target: T3, YAP1-TEAD4; assay: as §1, with “GST-tagged TEAD4 (217” for “TEAD1 (209”, “434” for “426”, “TEAD4” for “compound”; in short: as §2
# [13] = molecular target: T1, Transcriptional coactivator YAP1/Transcriptional enhancer factor TEF-1 (Homo sapiens); assay: as §7, with “TEAD1 (209” for “GST-tagged TEAD4 (217”, “426” for “434”, “as” for “as second”; in short: as §6
# [14] = molecular target: T4, YAP1-TEAD4 (Homo sapiens); assay: as §1, with “GST-tagged TEAD4 (217” for “TEAD1 (209”, “434” for “426”, “interaction assessed maximum inhibition” for “interaction”, “48” for “24”, “TEAD4” for “compound”; in short: as §5
# [15] = molecular target: T4, YAP1-TEAD4 (Homo sapiens); assay: as §1, with “GST-tagged TEAD4 (217” for “TEAD1 (209”, “434” for “426”, “interaction assessed maximum inhibition” for “interaction”, “6” for “24”, “TEAD4” for “compound”; in short: as §5
# [16] = molecular target: T4, YAP1-TEAD4 (Homo sapiens); assay: as §3, with “reaction half life” for “inhibition constant”; settings: time 0.5-6 hrs; in short: as §4
# Homo sapiens [17] = species: Homo sapiens; assay: as §1, with “GST-tagged TEAD4 C367S mutant” for “TEAD1 (209 to 426 residues)”, “TEAD4 C367S mutant” for “compound”; in short: as §2
# [18] = molecular target: T4, YAP1-TEAD4 (Homo sapiens); assay: as §7, with “as” for “as second”; in short: as §6
# YAP1-TEAD4 [19] = molecular target: T3, YAP1-TEAD4; assay: as §1, with “GST-tagged TEAD4 (217” for “TEAD1 (209”, “434” for “426”, “6” for “24”, “TEAD4” for “compound”; in short: as §5
# [20] = molecular target: T4, YAP1-TEAD4 (Homo sapiens); assay: as §1, with “GST-tagged TEAD4 (217” for “TEAD1 (209”, “434” for “426”, “interaction assessed maximum inhibition” for “interaction”, “0.5” for “24”, “TEAD4” for “compound”; in short: as §5
# TEAD2-YAP1 = TEAD2-YAP1 (Homo sapiens, UniProt Q15562); assay: as §1, with “TEAD2 (217” for “TEAD1 (209”, “447” for “426”; in short: as §2
# Sequence of TEAD2-YAP1 (P46937 whole entry): as the sequence (P46937 whole entry, looked up, the tested form may be a part) above
# Sequence of TEAD2-YAP1 (Q15562 whole entry): as the sequence (Q15562 whole entry, looked up) above
# [21] = molecular target: T5, TEAD2-YAP1 (Homo sapiens); assay: as §1, with “TEAD2 (217” for “TEAD1 (209”, “447” for “426”, “interaction assessed as maximum inhibition at 50 uM” for “interaction”; in short: as §2
# [22] = as §1, with “GST-tagged TEAD4 C367S mutant” for “TEAD1 (209 to 426 residues)”, “TEAD4 C367S mutant” for “compound”; set-up: species or system Homo sapiens; in short: as §2
# [23] = molecular target: Transcriptional coactivator YAP1/Transcriptional enhancer factor TEF-1 (Homo sapiens, UniProt P28347); assay: as §1; in short: as §2
# Sequence of Transcriptional coactivator YAP1/Transcriptional enhancer factor TEF-1 (P46937 whole entry): as the sequence (P46937 whole entry, looked up, the tested form may be a part) above
# Sequence of Transcriptional coactivator YAP1/Transcriptional enhancer factor TEF-1 (P28347 whole entry): as the sequence (P28347 whole entry, looked up, the tested form may be a part) above
# [24] = molecular target: T1, Transcriptional coactivator YAP1/Transcriptional enhancer factor TEF-1 (Homo sapiens); assay: as §1, with “interaction assessed as maximum inhibition at 50 uM” for “interaction”; in short: as §2
# [25] = molecular target: T5, TEAD2-YAP1 (Homo sapiens); assay: as §7, with “TEAD2” for “GST-tagged TEAD4”, “447” for “434”, “as” for “as second”; in short: as §6
# [26] = molecular target: T2, TEAD3-YAP1 (Homo sapiens); assay: as §7, with “TEAD3 (210” for “GST-tagged TEAD4 (217”, “427” for “434”, “as” for “as second”; in short: as §6
Structure (SMILES),inhibition [1],inhibition (S2),inhibition [2],Ki (YAP1-TEAD4 [3]) [µM],IC50 (YAP1-TEAD4 [4]) [µM],inhibition (Homo sapiens [5]),IC50 (YAP1-TEAD4 [6]) [µM],percent second protein-compound adduct [7] [%],Imax [9] [%],Ratio [10] [M⁻¹ s⁻¹],IC50 (YAP1-TEAD4 [12]) [µM],inhibition [13],Imax [14] [%],Imax [15] [%],T1/2 [16] [h],inhibition (Homo sapiens [17]),percent protein-compound adduct formation [18] [%],IC50 (YAP1-TEAD4 [19]) [µM],IC50 (TEAD2-YAP1) [µM],Imax [21] [%],other results
O=C(NCCc1ccccc1)C(c1cccs1)N(C(=O)CCl)c1cccc(Cl)c1 (stereo unspecified),inactive,inactive,inactive,17.3,0.9,inactive,9.7,18,31,5.1,1.4,Active,37,37,2.2,inactive,55,4.6,–,–,inhibition [8]: inactive; percent protein-compound adduct formation [11]: 17%; Imax [20]: 37%
CCOc1ccc(S(=O)(=O)N2CCN(C(=O)CCl)CC2)cc1,–,inactive,inactive,–,19.4,–,–,–,44,2.4,11.1,Active,45,45,–,inactive,100,56.3,46.5,14,–
COc1ccccc1CN(C(=O)CCl)C(C(=O)NC1CCCCC1)c1ccncc1 (stereo unspecified),–,inactive,–,–,–,–,–,–,100,–,20.7,–,–,–,–,–,–,–,–,–,IC50 [22]: 27.9 µM
NC(=O)c1oc2ccccc2c1NC(=O)CCl,–,–,inactive,–,–,inactive,40,–,35,0.3,0.9,100%,–,–,–,–,–,–,254,–,IC50 [23]: 3 µM; Imax [24]: 31%
O=C(CCl)NCCSc1ccc(Cl)cc1,–,–,inactive,–,–,inactive,–,–,35,1.6,1.4,Active,–,–,–,–,–,–,86.7,–,IC50 [23]: 182 µM
O=C(Nc1ccccc1)C1CCN(C(=O)CCl)CC1,inactive,inactive,inactive,94,4.7,–,–,–,41,28.1,22.8,Active,33,33,0.1,inactive,100,38.1,–,–,inhibition [8]: inactive
CCS(=O)(=O)Oc1ccc(CN(Cc2ccc(F)cc2)C(=O)CCl)cc1,inactive,inactive,inactive,45.8,5.3,inactive,–,11,37,1.3,4.2,Active,38,38,3.3,inactive,46,54.5,22,22,percent protein-compound adduct formation [11]: 20%
Cc1ccc(C2=NN(C(=O)CCl)C(c3ccco3)C2)cc1 (stereo unspecified),inactive,inactive,inactive,–,1.4,inactive,18.1,15,40,13.5,2.2,Active,35,35,–,inactive,85,5.9,2.3,29,inhibition [25]: Active; Imax [20]: 35%
COc1cccc(C2CC(Cc3cccs3)=NN2C(=O)CCl)c1OC (stereo unspecified),inactive,inactive,inactive,37.7,2.6,inactive,23.6,15,48,8.3,3.3,Active,53,53,0.6,inactive,78,10.2,3.1,35,inhibition [25]: Active; inhibition [26]: Active; Imax [20]: 53%
